Assay results reported in ChEMBL document CHEMBL1806473, “Structure-based optimization of click-based histone deacetylase inhibitors” (Eur J Med Chem, 2011).

Legend:
SR [1] = experiment: Antiproliferative activity against human SR cells by SRB assay; format: functional
Method in brief: (§1)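 Cell growth was tested in the NIH in vitro disease-oriented human tumor cell line screen, which NCI ran for these compounds. Compounds were tested at five concentrations (100, 10, 1.0, 0.1 and 0.01 μM), and growth was read by SRB signal. GI50 is the drug concentration that reduces growth of treated cells to half that of control cells during drug incubation.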

NCI-H460 [2] = experiment: Cytotoxicity against human NCI-H460 cells; format: cell-based
UACC-62 = experiment: Cytotoxicity against human UACC62 cells; format: cell-based
Method in brief: (§2)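 Screened by NCI in its in vitro disease-oriented human tumour cell line panel. Compounds tested at five concentrations (100, 10, 1.0, 0.1 and 0.01 μM). Growth read by sulforhodamine B (SRB) signal. GI50 is the concentration reducing growth of treated cells to half that of control cells during the drug incubation.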

HOP-92 [3] = experiment: Cytotoxicity against human HOP92 cells; format: cell-based
HOP-92 [4] = experiment: Antiproliferative activity against human HOP92 cells by SRB assay; format: functional
Method in brief: (§3)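 Tested in the NCI in vitro human tumor cell line screen, run by the National Cancer Institute. Each compound was given at five concentrations (100, 10, 1.0, 0.1 and 0.01 μM). GI50 is the drug concentration that reduces growth of treated cells to half that of control cells during drug incubation, judged from the SRB signal.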

SN12C = experiment: Antiproliferative activity against human SN12C cells by SRB assay; format: functional; method in brief: as §3
T47D = experiment: Antiproliferative activity against human T47D cells by SRB assay; format: functional; method in brief: as §1
CCRF-CEM = experiment: Antiproliferative activity against human CCRF-CEM cells by SRB assay; format: functional; method in brief: as §3
ACHN [5] = experiment: Cytotoxicity against human ACHN cells; format: cell-based
K562 [6] = experiment: Antiproliferative activity against human K562 cells by SRB assay; format: functional; method in brief: as §3
BT-549 [7] = experiment: Antiproliferative activity against human BT549 cells by SRB assay; format: functional; method in brief: as §3
SW-620 = experiment: Cytotoxicity against human SW620 cells; format: cell-based; method in brief: as §2
HCT-116 [8] = experiment: Cytotoxicity against human HCT116 cells; format: cell-based
Method in brief: (§4)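 Tested in the NCI in vitro disease-oriented human tumour cell line screen, with screening performed by NCI. Growth was read by SRB signal over the drug incubation period at five concentrations: 100, 10, 1.0, 0.1 and 0.01 μM. GI50 is the concentration that reduces growth of treated cells to half that of control cells.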

PC-3 = experiment: Antiproliferative activity against human PC3 cells by SRB assay; format: functional; method in brief: as §3
SNB-75 [9] = experiment: Cytotoxicity against human SNB75 cells; format: cell-based; method in brief: as §2
BT-549 [10] = experiment: Cytotoxicity against human BT549 cells; format: cell-based
RPMI-8226 = experiment: Antiproliferative activity against human RPMI8226 cells by SRB assay; format: functional; method in brief: as §3
K562 [11] = experiment: Cytotoxicity against human K562 cells; format: cell-based
IGROV-1 = experiment: Cytotoxicity against human IGROV1 cells; format: cell-based
SK-OV-3 = experiment: Antiproliferative activity against human SKOV3 cells by SRB assay; format: functional; method in brief: as §3
SF-539 = experiment: Cytotoxicity against human SF539 cells; format: cell-based; method in brief: as §4
A549 [12] = experiment: Antiproliferative activity against human A549 cells by SRB assay; format: functional; method in brief: as §3
MDA-MB-435 = experiment: Cytotoxicity against human MDA-MB-435 cells; format: cell-based
ACHN [13] = experiment: Antiproliferative activity against human ACHN cells by SRB assay; format: functional; method in brief: as §3
OVCAR-3 = experiment: Antiproliferative activity against human OVCAR3 cells by SRB assay; format: functional; method in brief: as §3
RXF 393 = experiment: Cytotoxicity against human RXF393 cells; format: cell-based; method in brief: as §4
NCI-H322M = experiment: Cytotoxicity against human NCI-H322M cells; format: cell-based
Malme-3M = experiment: Cytotoxicity against human MALME-3M cells; format: cell-based; method in brief: as §4
U-251 [14] = experiment: Antiproliferative activity against human U251 cells by SRB assay; format: functional; method in brief: as §1
A549 [15] = experiment: Cytotoxicity against human A549 cells; format: cell-based; method in brief: as §4
U-251 [16] = experiment: Cytotoxicity against human U251 cells; format: cell-based; method in brief: as §2
COLO 205 = experiment: Cytotoxicity against human COLO205 cells; format: cell-based; method in brief: as §4
LOX IMVI = experiment: Cytotoxicity against human LOXIMVI cells; format: cell-based
HOP-62 = experiment: Antiproliferative activity against human HOP62 cells by SRB assay; format: functional; method in brief: as §3
SK-MEL-2 = experiment: Antiproliferative activity against human SK-MEL-2 cells by SRB assay; format: functional; method in brief: as §3
SF-268 = experiment: Antiproliferative activity against human SF268 cells by SRB assay; format: functional; method in brief: as §3
SF-295 = experiment: Cytotoxicity against human SF295 cells; format: cell-based; method in brief: as §4
DU-145 = experiment: Cytotoxicity against human DU145 cells; format: cell-based; method in brief: as §4
HL-60(TB) = experiment: Antiproliferative activity against human HL-60(TB) cells by SRB assay; format: functional; method in brief: as §4
HCT-116 [17] = experiment: Antiproliferative activity against human HCT116 cells by SRB assay; format: functional; method in brief: as §3
OVCAR-4 = experiment: Cytotoxicity against human OVCAR4 cells; format: cell-based
NCI-H226 = experiment: Cytotoxicity against human NCI-H226 cells; format: cell-based
NCI-H460 [18] = experiment: Antiproliferative activity against human NCI-H460 cells by SRB assay; format: functional; method in brief: as §3
SK-MEL-5 = experiment: Antiproliferative activity against human SK-MEL-5 cells by SRB assay; format: functional; method in brief: as §3
SNB-75 [19] = experiment: Antiproliferative activity against human SNB75 cells by SRB assay; format: functional; method in brief: as §1
SR [20] = experiment: Cytotoxicity against human SR cells; format: cell-based; method in brief: as §2
UO-31 = experiment: Antiproliferative activity against human UO31 cells by SRB assay; format: functional; method in brief: as §1
MOLT-4 = experiment: Cytotoxicity against human MOLT4 cells; format: cell-based
MCF7 = experiment: Antiproliferative activity against human MCF7 cells by SRB assay; format: functional; method in brief: as §3
HT-29 = experiment: Antiproliferative activity against human HT-29 cells by SRB assay; format: functional; method in brief: as §3

In the case of `CC(C)C(/C=C/c1ccccc1)n1cc(/C=C/C(=O)NO)nn1` (stereo not given), the GI50 (SR [1]) is reported as 213 nM, the LC50 (NCI-H460 [2]) is reported as 42900 nM and the LC50 (UACC-62) is reported as 6610 nM. It also gave an LC50 (HOP-92 [3]) of 22100 nM, a GI50 (HOP-92 [4]) of 1730 nM and a GI50 (SN12C) of 1860 nM. For the same compound, the GI50 (T47D) was 1240 nM, the GI50 (CCRF-CEM) was 351 nM and the LC50 (ACHN [5]) was 71100 nM. For the same compound, the GI50 (K562 [6]) was 705 nM, the GI50 (BT-549 [7]) was 3280 nM and the LC50 (SW-620) was 9220 nM. It also gave an LC50 (HCT-116 [8]) of 3850 nM, a GI50 (PC-3) of 1650 nM and an LC50 (SNB-75 [9]) of 38300 nM. It also gave an LC50 (BT-549 [10]) greater than 100000 nM, a GI50 (RPMI-8226) of 317 nM and an LC50 (K562 [11]) greater than 100000 nM. It also gave an LC50 (IGROV-1) of 31600 nM, a GI50 (SK-OV-3) of 1490 nM and an LC50 (SF-539) of 8210 nM. The GI50 (A549 [12]) was 1330 nM, the LC50 (MDA-MB-435) was 31600 nM and the GI50 (ACHN [13]) was 1210 nM. For the same compound, the GI50 (OVCAR-3) was 1530 nM, the LC50 (RXF 393) was 7680 nM and the LC50 (NCI-H322M) was greater than 100000 nM. It also gave an LC50 (Malme-3M) of 68400 nM, a GI50 (U-251 [14]) of 1130 nM and an LC50 (A549 [15]) of 88700 nM. It also gave an LC50 (U-251 [16]) of 5660 nM, an LC50 (COLO 205) of 6100 nM and an LC50 (LOX IMVI) of 5470 nM. For the same compound, the GI50 (HOP-62) was 1240 nM, the GI50 (SK-MEL-2) was 1520 nM and the GI50 (SF-268) was 1870 nM. The LC50 (SF-295) was 58300 nM, the LC50 (DU-145) was greater than 100000 nM and the GI50 (HL-60(TB)) was 728 nM. The GI50 (HCT-116 [17]) was 316 nM, the LC50 (OVCAR-4) was 71400 nM and the LC50 (NCI-H226) was 40100 nM. The GI50 (NCI-H460 [18]) was 761 nM, the GI50 (SK-MEL-5) was 730 nM and the GI50 (SNB-75 [19]) was 1820 nM. For the same compound, the LC50 (SR [20]) was greater than 100000 nM, the GI50 (UO-31) was 1480 nM and the LC50 (MOLT-4) was greater than 100000 nM. For the same compound, the GI50 (MCF7) was 1320 nM and the GI50 (HT-29) was 827 nM.
